Data set [1] deals with T1, Kallikrein-5 (Homo sapiens, UniProt Q9Y337).
T1 sequence (Q9Y337 whole entry): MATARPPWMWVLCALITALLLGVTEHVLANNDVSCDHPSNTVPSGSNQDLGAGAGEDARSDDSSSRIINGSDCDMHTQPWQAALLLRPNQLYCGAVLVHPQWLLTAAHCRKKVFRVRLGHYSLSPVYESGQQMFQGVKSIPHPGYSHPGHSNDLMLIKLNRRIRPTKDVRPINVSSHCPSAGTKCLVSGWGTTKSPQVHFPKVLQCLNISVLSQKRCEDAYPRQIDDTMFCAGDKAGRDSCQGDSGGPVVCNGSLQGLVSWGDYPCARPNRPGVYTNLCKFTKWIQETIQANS
The data set can be described thus: Inhibition of human recombinant 6His-Q-FLAG-tagged KLK5 expressed in baculovirus infected Sf9 insect cells using (Tos-Gly-Pro-Arg)2[R110].2TFA as substrate measured at 30 secs interval for 5 mins by FLINT assay. Put shortly:
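Standard KLK5 assay format. Its theoretical tight-binding limit corresponds to pIC50 8.4.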

For another data set, the target named is Kallikrein-1 (Homo sapiens, UniProt P06870). In words: Inhibition of human recombinant N-terminal His-tagged and enterokinase cleavage site-fused KLK1 (19 to 262 residues) expressed in baculovirus infected Sf9 insect cells using R110 labelled GSK3162232A as substrate measured at 30 secs interval for 5 mins by FLINT assay.
The nature of data set [2]: Dissociation constant, borocycle pKa of the compound. In kind it is physicochemical.
A further data set concerns the target Coagulation factor X (Homo sapiens, UniProt P00742). In words: Inhibition of recombinant human C-terminal 10-His-tagged factor Xa (L24 to K488 residues) expressed in baculovirus infected Sf21 insect cells using Mca-RPKPVE-Nval-WRK(Dnp)-NH2 as substrate incubated for 40 mins by FLINT assay.
The next data set addresses Plasma kallikrein (Homo sapiens, UniProt P03952). In words: Inhibition of human C-terminal 6-His-tagged KLKB1 (G20-A638 residues) expressed in mouse NS0 cells using PFR-AMC as substrate incubated for 40 mins by FLINT assay.
Another data set deals with Kallikrein-7 (Homo sapiens, UniProt P49862). In words: Inhibition of recombinant human C-terminal 10-His-tagged KLK7 (Glu23 to His252 residues) expressed in mouse NS0 cells using 5-FAM-E-A-L-Y-L-V-S-G-C(5-TAMRA) as substrate incubated for 40 mins by FLINT assay.
For a further data set, the target named is T2, Kallikrein-8 (Homo sapiens, UniProt O60259).
T2 sequence (O60259 whole entry): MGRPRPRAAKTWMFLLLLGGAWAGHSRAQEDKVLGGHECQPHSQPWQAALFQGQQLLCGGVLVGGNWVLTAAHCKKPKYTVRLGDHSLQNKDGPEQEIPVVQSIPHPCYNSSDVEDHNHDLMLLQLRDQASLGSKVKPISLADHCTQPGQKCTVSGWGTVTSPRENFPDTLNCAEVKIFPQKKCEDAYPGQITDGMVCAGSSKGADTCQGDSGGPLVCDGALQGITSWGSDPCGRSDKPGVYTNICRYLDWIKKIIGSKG
In words: Inhibition of recombinant human C-terminal 10-His-tagged KLK8 (Gln29 to Gly260 residues) expressed in mouse NS0 cells using BOC-VPR-AMC as substrate incubated for 40 mins by FLINT assay.

For the next data set, the target named is T3, Kallikrein-14 (Homo sapiens, UniProt Q9P0G3).
T3 sequence (Q9P0G3 whole entry): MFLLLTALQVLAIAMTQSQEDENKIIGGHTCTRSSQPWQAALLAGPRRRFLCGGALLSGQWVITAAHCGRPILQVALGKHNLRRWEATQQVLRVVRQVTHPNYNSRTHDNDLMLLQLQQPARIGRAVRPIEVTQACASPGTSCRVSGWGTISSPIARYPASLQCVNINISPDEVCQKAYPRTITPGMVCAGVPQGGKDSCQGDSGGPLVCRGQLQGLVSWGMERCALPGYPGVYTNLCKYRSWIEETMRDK
In words: Inhibition of recombinant human C-terminal 10-His-tagged KLK14 (Q19 to M248 residues) expressed in mouse NS0 cells using BOC-VPR-AMC as substrate incubated for 40 mins by FLINT assay.

Data set [3] addresses T4, Suppressor of tumorigenicity 14 protein (Homo sapiens, UniProt Q9Y5Y6).
T4 sequence (Q9Y5Y6 whole entry): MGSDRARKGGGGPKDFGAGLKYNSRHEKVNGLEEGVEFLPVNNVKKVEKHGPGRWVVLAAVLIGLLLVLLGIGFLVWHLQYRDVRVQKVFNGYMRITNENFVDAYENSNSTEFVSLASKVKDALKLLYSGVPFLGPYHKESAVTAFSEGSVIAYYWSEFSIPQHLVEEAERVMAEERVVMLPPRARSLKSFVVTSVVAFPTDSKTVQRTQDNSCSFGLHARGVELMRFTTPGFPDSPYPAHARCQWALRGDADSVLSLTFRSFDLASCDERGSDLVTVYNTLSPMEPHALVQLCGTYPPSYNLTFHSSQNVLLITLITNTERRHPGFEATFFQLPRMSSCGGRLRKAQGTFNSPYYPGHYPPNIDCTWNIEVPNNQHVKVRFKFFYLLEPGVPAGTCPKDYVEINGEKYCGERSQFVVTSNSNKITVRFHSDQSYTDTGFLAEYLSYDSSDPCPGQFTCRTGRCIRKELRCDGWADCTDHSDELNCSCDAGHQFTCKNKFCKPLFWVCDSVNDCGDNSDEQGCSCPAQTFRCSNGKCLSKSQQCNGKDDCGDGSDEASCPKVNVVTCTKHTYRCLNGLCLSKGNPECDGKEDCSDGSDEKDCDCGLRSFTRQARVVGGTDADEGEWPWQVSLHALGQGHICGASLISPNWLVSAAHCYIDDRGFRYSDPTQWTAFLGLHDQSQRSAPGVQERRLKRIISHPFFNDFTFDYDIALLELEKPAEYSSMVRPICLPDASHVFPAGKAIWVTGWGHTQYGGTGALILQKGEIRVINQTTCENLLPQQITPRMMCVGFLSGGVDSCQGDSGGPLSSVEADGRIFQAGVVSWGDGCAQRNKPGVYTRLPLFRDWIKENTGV
In words: Inhibition of recombinant human N-terminal Met and 6-His-tagged matriptase (G596 to V855 residues) expressed in Escherichia coli using Boc-QAR-AMC as substrate incubated for 40 mins by FLINT assay.

For the next data set, the target named is Prothrombin (Homo sapiens, UniProt P00734). In words: Inhibition of human recombinant C-terminal 10-His-tagged thrombin (M1 to E622 residues) expressed in mouse NS0 cells using BOC-VPR-AMC as substrate incubated for 40 mins by FLINT assay.
A further data set concerns the target T5, Neutrophil elastase (Homo sapiens, UniProt P08246).
T5 sequence (P08246 whole entry): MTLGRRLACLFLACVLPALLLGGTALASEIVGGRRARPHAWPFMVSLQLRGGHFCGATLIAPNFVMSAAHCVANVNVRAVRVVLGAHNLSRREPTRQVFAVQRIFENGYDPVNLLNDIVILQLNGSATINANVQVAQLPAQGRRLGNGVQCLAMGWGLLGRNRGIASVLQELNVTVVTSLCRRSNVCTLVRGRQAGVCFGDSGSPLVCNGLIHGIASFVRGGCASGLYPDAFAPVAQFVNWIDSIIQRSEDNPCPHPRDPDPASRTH
The data set can be described thus: Inhibition of human neutrophil elastase using MeOSuc-AAPV-AMC as substrate incubated for 40 mins by FLINT assay.

Data set [4] concerns the target Urokinase-type plasminogen activator (Homo sapiens, UniProt P00749). In words: Inhibition of recombinant human C-terminal 10-His-tagged urokinase (M1 to L431 residues) expressed in mouse NS0 cells using Z-GGR-AMC as substrate incubated for 40 mins by FLINT assay.
The species entered for data set [5] is Homo sapiens. In words: Selectivity ratio of IC50 for human recombinant N-terminal His-tagged and enterokinase cleavage site-fused KLK1 (19 to 262 residues) expressed in baculovirus infected Sf9 insect cells to IC50 for human recombinant 6His-Q-FLAG-tagged KLK5 expressed in baculovirus infected Sf9 insect cells.
The target in data set [6] is T1, Kallikrein-5. The data set can be described thus: Inhibition of human recombinant 6His-Q-FLAG-tagged KLK5 expressed in baculovirus infected Sf9 insect cells using (Tos-Gly-Pro-Arg)2[R110].2TFA as substrate measured at 30 secs interval for 5 mins using 1 x 10'10M enzyme by FLINT assay.
For data set [7], the species on record is Homo sapiens. The data set can be described thus: Selectivity ratio of IC50 for human C-terminal 6-His-tagged KLKB1 (G20 to A638 residues) expressed in mouse NS0 cells to IC50 for human recombinant 6His-Q-FLAG-tagged KLK5 expressed in baculovirus infected Sf9 insect cells.
In data set [8] the target is Kallikrein-5 (Homo sapiens) (UniProt Q9Y337). In words: Covalent reversible inhibition of human recombinant 6His-Q-FLAG-tagged KLK5 expressed in baculovirus infected Sf9 insect cells assessed as dissociation rate constant. The gist of the method:
(§1)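 Jump-dilution experiment used to follow dissociation from KLK5. The apparent off-rate constant (K-off, per min) and dissociation half-life (T1/2) were derived from it.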

Data set [9] shares this target. The data set can be described thus: Covalent reversible inhibition of human recombinant 6His-Q-FLAG-tagged KLK5 expressed in baculovirus infected Sf9 insect cells assessed as dissociation half life. Put shortly:
as §1

For data set [10], the target named is T1, Kallikrein-5. The data set can be described thus: Inhibition of human recombinant 6His-Q-FLAG-tagged KLK5 expressed in baculovirus infected Sf9 insect cells using rhodamine-labelled tripeptide as substrate measured at 30 secs interval for 5 mins by FLINT assay.

Each structure is given as a SMILES string. Counter-ions that a name gives are not always drawn.

`N=C(N)c1ccc(CC2OB(O)c3ccccc32)cc1OCc1cccnc1` (racemic): the IC50 on Kallikrein-5 [1] is 20 nM; at Kallikrein-1 it was 316 µM; on Coagulation factor X, > 100 µM; at Plasma kallikrein, 79.4 nM; at Kallikrein-7, > 100 µM; on Kallikrein-8, 200 nM. For the same compound, the IC50 at Kallikrein-14 is 2000 nM; in data set [3], 7.94 µM; on Prothrombin it was 10 µM; against Neutrophil elastase, 12.6 µM; in data set [4], 79.4 µM; at Kallikrein-5 [6], 6.31 nM. Besides, in data set [2], the pKa came to 4.8. Besides, the results for the Ratio IC50 in the data set listed under Homo sapiens [5] and in the data set listed under Homo sapiens [7] were > 100 and 10, respectively.

`N=C(N)c1ccc([C@@H]2Cc3ccc(C(F)(F)F)cc3B(O)O2)cc1OCc1cccnc1`: the IC50 on Kallikrein-5 [1] is 5.01 nM; on Kallikrein-1 it was 2 µM; at Coagulation factor X, 3.98 µM; against Plasma kallikrein, 398 nM; at Kallikrein-7, > 100 µM; at Kallikrein-8, 31.6 nM. Moreover, the IC50 on Kallikrein-14 was 398 nM; in data set [3], 2 µM; at Prothrombin, 20 µM; on Neutrophil elastase, > 100 µM; in data set [4], > 100 µM; on Kallikrein-5 [6] it was < 0.794 nM. For the same compound, the Kdiss in data set [8] was found to be 0.128 min⁻¹. Further, in [9], the T1/2 worked out at 5 min.

For the compound `N=C(N)c1ccccc1` [BENZAMIDINE HYDROCHLORIDE], the IC50 at Kallikrein-5 [10] is 501 µM.
